# Hits are enriched below; roughly 4.7% of the tested compounds scored in any of these assays.
# aSyn 5UTR inh – MLPCN primary screen, SNCA 5' untranslated region; alpha-synuclein 5'UTR reporter, inhibitor activity; inhibition, % (tested at 7.5 µM); actives 0.82% (n = 300,000); AID 1813; in the data active = inhibition above about 60%;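 note: H4 neuroglioblastoma cells stably carrying SNCA 5'UTR luciferase fusion; 0% = DMSO wells and 100% = positive control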
# Jurkat NFkB inh – lowers PMA/ionomycin-induced NF-kB signal in Jurkat cells; PMA/ionomycin-induced NF-kB luciferase reporter, luminescence; AID 435003; actives 0.53% (n = 330,000); inhibition, % at 4 µM; in the data active = inhibition above about 50%
# 697 NFkB inh – lowers PMA/ionomycin-induced NF-kB signal in 697 B cells | AID 435022 | 697 B-cell NF-kB luciferase reporter, 16 h | actives 0.33% (n = 330,000) | inhibition, % at 4 µM; in the data active = inhibition above about 35%
# IMP-1 inh-1 – inhibitors of Pseudomonas aeruginosa IMP-1 metallo-beta-lactamase | purified IMP-1, nitrocefin hydrolysis, epi-absorbance fluorescence | inhibition, % at 5.6 µM | actives 0.45% (n = 290,000);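 active = inhibition above the mean plus 3 SD of all compounds in the same screening run, cut at about 4.5% in these data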;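 note: 0% = IMP-1 with DMSO and 100% = DMSO wells lacking enzyme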
#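 Material – recombinant IMP-1 enzyme, purified · Amount – IMP-1 0.2 nM before substrate addition · Medium – HEPES buffer pH 7.1 with ZnSO4 and Brij 35 · Timing – 25 °C, 15 min preincubation, 25 min reaction · Measured by – plate fluorescence quenching by hydrolysis product, ex 480/em 530 nm · Read-out – percent enzyme inhibition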
# Mdm2-MdmX inh – human Mdm2/MdmX binding inhibition. inhibition, % at 8 µM. actives 3% (n = 330,000). O15151+Q00987. SaOS-2 split-luciferase Mdm2/MdmX complementation, luminescence. AID 485346;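 active = inhibition of at least 50% at 8 µM in the primary screen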
# VIM-2 inh – blocks Pseudomonas aeruginosa VIM-2 metallo-beta-lactamase; purified VIM-2, nitrocefin hydrolysis, epi-absorbance fluorescence; inhibition, % at 5.6 µM; actives 0.89% (n = 290,000); AID 1527;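 active = inhibition above the mean of all tested compounds plus 3 SD, cutoff set per screening run, cut at about 7.5% in these data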;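 note: red hydrolysis product quenches plate fluorescence so inhibitors raise well fluorescence; 0% = enzyme with DMSO and 100% = DMSO without enzyme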
# IMP-1 inh-2 – selectivity counter-screen for VIM-2 inhibitors: IMP-1 metallo-beta-lactamase inhibitors; shares compounds with VIM-2 inh; purified IMP-1, nitrocefin hydrolysis, epi-absorbance fluorescence; inhibition, % at 5.6 µM; 1,300 tested, under 10 active; call rule not given here;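 note: 0% = enzyme with vehicle and 100% = vehicle without enzyme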
# VIM-2 FRET inh – VIM-2 FRET inhibition, artifact counter-screen; shares compounds with VIM-2 inh; actives 23% (n = 1,300); inhibition, % at 5.6 µM; AID 1857; purified VIM-2, CCF2 FRET substrate hydrolysis;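 active = inhibition above the mean of all tested compounds plus 3 SD, cut at about 19% in these data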;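 note: 0% = VIM-2 plus DMSO and 100% = no enzyme wells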
# TEM-1 counter – TEM-1 inhibition, counter-screen for VIM-2 inhibitors; shares compounds with VIM-2 inh; inhibition, % at 5.6 µM; AID 1866; actives 3% (n = 1,300); Purified TEM-1, nitrocefin hydrolysis, epi-absorbance fluorescence;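 active = inhibition above that campaign's mean inhibition plus 3 SD, cut at about 0.46% in these data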;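 note: 0% = TEM-1 with DMSO and 100% = TEM-1 with 100 µM potassium clavulanate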
# VIM-2 confirm 2 – confirmation of P. aeruginosa VIM-2 metallo-beta-lactamase inhibitors; shares compounds with VIM-2 inh; purified VIM-2, nitrocefin hydrolysis, epi-absorbance; inhibition, % at 5.6 µM; actives 96% (n = 1,300); AID 2187;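 active = inhibition of the VIM-2 beta-lactamase enzyme above about 11% from the earlier first-round screen, limit read from the data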;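 note: 0% = VIM-2 with DMSO and 100% = buffer wells without enzyme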
# Active calls of the source: *; / = no result given.
SMILES,aSyn 5UTR inh,Jurkat NFkB inh,697 NFkB inh,IMP-1 inh-1,Mdm2-MdmX inh,VIM-2 inh,IMP-1 inh-2,VIM-2 FRET inh,TEM-1 counter,VIM-2 confirm 2
Cc1ccccc1NC(=S)NCCC(c1ccccc1)c1ccccc1,6,3,12,-4,30,-3,/,/,/,/
C(=C\c1ccccc1)/CSc1nnc(-c2ccncc2)n1Cc1ccco1,0,2,5,-1,18,-2,/,/,/,/
CN(C(=O)COC(=O)/C=C/c1cccs1)C1CCCCC1,/,-9,4,/,-25,/,/,/,/,/
COc1ccc(OC)c(NC(=O)C2CCN(c3cc(-c4ccccc4)nc4ncnn34)CC2)c1,26,25,24,-2,38,-5,/,/,/,/
CCCc1cc(=O)oc2cc(C)cc(OCC(=O)Nc3ccc(CN4CCOCC4)cc3)c12,1,-9,-1,-1,4,14*,-4,-2,-8,20*
COc1ccc(-c2cc(C(F)F)n3ncc(C(=O)Nc4c(C)n(C)n(-c5ccccc5)c4=O)c3n2)cc1,-28,23,-8,-2,11,-3,/,/,/,/
COc1ccc(/C=C/C(=O)c2ccccn2)cc1,-98,-25,-3,1,14,9.6*,/,/,/,/
COc1ccc2ccccc2c1C(O)c1nccn1C (stereo unspecified),-13,4,-1,1,3,13*,0,-2,-1,11*
CCCn1c(SCC(=O)N2CCN(CC)CC2)nc2c1c(=O)n(C)c(=O)n2C,15,-17,1,-1,25,52*,-4,1,-6,61*
c1ccc(-c2nc(-c3ccccn3)nc(-c3ccccn3)n2)nc1,14,-1,7,-1,14,21*,-3,-24,-6,45*
CCc1nn(CC(=O)N2CCN(CC)CC2)c(=O)c2cc3sccc3n12,6,-6,2,1,2,41*,-3,3,-8,50*
COc1cc(NC(=O)C2=C(C)OCCS2)c(Cl)cc1C(=O)NCCN(C)C,-18,-9,-14,-2,27,14*,-2,4,-9,27*
CSc1nc(Cl)c(Cc2ccc(OC(C)C)cc2)c(N2CCOCC2)n1,20,-4,7,-2,21,-1,/,/,/,/
CCOc1cc(C2C(C#N)=C(N)Oc3n[nH]c(CC)c32)ccc1OCCN1CCOCC1 (stereo unspecified),-5,10,-2,-2,9,13*,-2,2,-5,8.3*
O=C(NCc1ccncc1)c1cccc(S(=O)(=O)Nc2ccc(SC(F)F)cc2)c1,11,8,-2,/,6,/,/,/,/,/
CN1C(=O)S/C(=C\c2ccc(-n3cncn3)cc2)C1=O,-93,4,7,-2,3,-1,/,/,/,/
COc1ccc(Cl)cc1NC(=O)Cn1nnc(C(=O)NCCc2ccc(OC)c(OC)c2)c1N,14,1,2,0,21,-1,/,/,/,/
OCC[C@@H]1C[C@@H](O)[C@H](O)[C@@]2(CCCc3ccccc3O2)O1,-3,-1,9,-2,21,-3,/,/,/,/
Cc1nc(NCC(c2ccccc2)N(C)C)c2c(C)c(C)sc2n1 (stereo unspecified),-4,-5,-14,-5,17,7.8*,/,/,/,/
O=C(Nc1ccccn1)c1cc2ccccc2cc1O,-104,-85,1,-2,-101,0,/,/,/,/
CSc1nc(SCC(=O)O)c2c3c(sc2n1)COC(C)(C)C3,-13,-5,-1,-4,-32,17*,-3,43*,-6,25*
COc1cc(Nc2cc(C)nc3nc(C)nn23)cc(OC)c1OC,2,7,13,-2,7,13*,-3,-2,-6,33*
CC1(C)CC(=O)C=C(c2cccc(O)c2)C1=O,/,0,10,/,-7,/,/,/,/,/
COCCCN(C(=O)CSCC(=O)Nc1cccc(C)c1)c1c(N)n(Cc2ccccc2)c(=O)[nH]c1=O,7,8,7,/,7,/,/,/,/,/
CC(C)NC(=O)c1onc(CSc2nc3ccccc3[nH]2)c1C(=O)NC(C)C,3,9,-8,-4,16,0,/,/,/,/
SMILES,aSyn 5UTR inh,Jurkat NFkB inh,697 NFkB inh,IMP-1 inh-1,Mdm2-MdmX inh,VIM-2 inh,IMP-1 inh-2,VIM-2 FRET inh,TEM-1 counter,VIM-2 confirm 2
COc1cc(NC(=O)CNc2cccc(S(=O)(=O)N3CCOCC3)c2)cc(OC)c1,/,11,-13,/,7,/,/,/,/,/
CCn1c(SCC(=O)N2CCN(C)CC2)nc2c1c(=O)n(C)c(=O)n2C,4,5,12,-2,-6,55*,-4,-4,-5,63*
COc1ccc(Cl)cc1NC(=O)CN(C)C(C)C(=O)NC(=O)NC1CCCCC1 (stereo unspecified),4,12,11,/,22,/,/,/,/,/
CCN1CCN(c2ccc(NC(=O)c3cccc(N4CCCC4=O)c3)cc2)CC1,-61,-47,-20,-2,-4,17*,-3,-3,-4,22*
COc1cccc(-c2cc(C(F)(F)F)nc(N3CCOCC3)n2)c1,39,0,8,-4,9,-5,/,/,/,/
CC(=O)C1=C(C)NC(=O)CC1c1ccc(F)cc1 (stereo unspecified),-4,9,5,-2,7,-2,/,/,/,/
O=C(CN1CCOCC1)n1c2c(c3ccccc31)CCCC2,16,5,-8,-1,8,13*,-4,6,-7,5
Cc1ccc(CNS(=O)(=O)c2ccc(CN3C(=O)c4cccnc4C3=O)cc2)o1,5,7,-12,1,6,3,/,/,/,/
O=C(Nc1ccc(C(=O)N2CCCCC2)cc1)Nc1cccc(Cl)c1,-82,-48,-63,-4,32,-5,/,/,/,/
COC(=O)c1c(NC(=O)c2ccc(S(=O)(=O)N3CCOCC3)cc2)sc2c1CCN(C)C2,/,0,-33,-1,39,78*,-2,-1,-7,85*
C/C(=N\NC(=O)CSCc1ccccc1Cl)c1cc(O)ccc1O,62*,37,-34,-2,43,-3,/,/,/,/
COc1ccc(C2=Nn3c(nnc3-c3ccncc3)SC2)cc1OC,72*,-10,21,1,38,64*,-2,0,-4,75*
ClC(Cl)(Cl)c1nc(N/N=C/c2ccncc2)c2ccccc2n1,-36,15,0,-4,28,34*,-3,-4,-6,65*
O=C1c2ccccc2NC(c2ccc(Cl)cc2Cl)N1Cc1ccccc1 (stereo unspecified),-9,-3,2,-4,4,-7,/,/,/,/
CN1CCN(c2ccc(NC(=O)c3ccc4c(c3)OCCO4)cc2)CC1,-12,-88,-65,-2,0,18*,-3,-6,-6,34*
COc1ccccc1OCC(=O)NCCS(=O)(=O)N1CCN(c2ccccc2)CC1,18,-1,10,/,20,/,/,/,/,/

# Screens from PubChem.
